Source: ChEMBL document CHEMBL2176927 (J Med Chem, 2012)
Activity calls are given as the source filed them. The rule behind the calls is not given here.

Columns and labels:
Mus musculus [1] = assay: Toxicity in human PC3 cells xenografted mouse assessed as reduction of body weight at 100 mg/kg, po qd for 14 days; format: organism-based, PC-3; set-up: dose 100 mg/kg, route oral; scale not given: the % may be the effect or the level left; details: in vivo, 336 h
Method in brief: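 Female NCR.nude mice implanted s.c. in right hind flank with NCI-PC3 cells (5 × 10^6 in Hank's balanced salt solution). Dosing started QD at average tumor volume 200 mm3, 5 mice per group. Body weight recorded twice weekly; 10% body weight loss was the limit for tolerated doses, and mice were euthanized at 20% loss or tumor volume 2000 mm3.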

PC-3 [2] = assay: Antitumor activity against human PC3 cells xenografted mouse assessed as tumor growth inhibition at 6.25 to 100 mg/kg, po qd for 14 days; format: functional, organism-based
Method in brief: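 Female NCR.nude mice with subcutaneous NCI-PC3 flank tumours, dosed orally once daily (or twice daily at the same daily total) for 14 days from a mean tumour volume of 200 mm3; 5 mice/group. Caliper volume is (L x W x W)/2, measured twice weekly.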

Mus musculus [3] = assay: Inhibition of mTORC2 in human PC3 cells xenografted mouse assessed as reduction of phosphorylated Akt level at 12.5 to 100 mg/kg, po after 6 hrs; format: functional, organism-based; details: PC-3
Method in brief: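 NCI-PC3 s.c. xenografts in female NCR.nude mice grown to about 500 mm3, then randomized (n = 4). Oral suspension in 0.5% methylcellulose/0.2% Tween 80. Tumors were lysed, normalized by BCA assay, and loaded at 20 µg/well. pAkt Ser473 and total Akt were measured in duplex on Meso Scale electrochemiluminescence in duplicate per mouse, relative to time-matched vehicle mean.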

[4] = target: T1, Phosphatidylinositol 4,5-bisphosphate 3-kinase catalytic subunit delta isoform (Homo sapiens) (UniProt O00329); assay: Inhibition of PI3Kdelta at 1 uM
T1 sequence (whole entry): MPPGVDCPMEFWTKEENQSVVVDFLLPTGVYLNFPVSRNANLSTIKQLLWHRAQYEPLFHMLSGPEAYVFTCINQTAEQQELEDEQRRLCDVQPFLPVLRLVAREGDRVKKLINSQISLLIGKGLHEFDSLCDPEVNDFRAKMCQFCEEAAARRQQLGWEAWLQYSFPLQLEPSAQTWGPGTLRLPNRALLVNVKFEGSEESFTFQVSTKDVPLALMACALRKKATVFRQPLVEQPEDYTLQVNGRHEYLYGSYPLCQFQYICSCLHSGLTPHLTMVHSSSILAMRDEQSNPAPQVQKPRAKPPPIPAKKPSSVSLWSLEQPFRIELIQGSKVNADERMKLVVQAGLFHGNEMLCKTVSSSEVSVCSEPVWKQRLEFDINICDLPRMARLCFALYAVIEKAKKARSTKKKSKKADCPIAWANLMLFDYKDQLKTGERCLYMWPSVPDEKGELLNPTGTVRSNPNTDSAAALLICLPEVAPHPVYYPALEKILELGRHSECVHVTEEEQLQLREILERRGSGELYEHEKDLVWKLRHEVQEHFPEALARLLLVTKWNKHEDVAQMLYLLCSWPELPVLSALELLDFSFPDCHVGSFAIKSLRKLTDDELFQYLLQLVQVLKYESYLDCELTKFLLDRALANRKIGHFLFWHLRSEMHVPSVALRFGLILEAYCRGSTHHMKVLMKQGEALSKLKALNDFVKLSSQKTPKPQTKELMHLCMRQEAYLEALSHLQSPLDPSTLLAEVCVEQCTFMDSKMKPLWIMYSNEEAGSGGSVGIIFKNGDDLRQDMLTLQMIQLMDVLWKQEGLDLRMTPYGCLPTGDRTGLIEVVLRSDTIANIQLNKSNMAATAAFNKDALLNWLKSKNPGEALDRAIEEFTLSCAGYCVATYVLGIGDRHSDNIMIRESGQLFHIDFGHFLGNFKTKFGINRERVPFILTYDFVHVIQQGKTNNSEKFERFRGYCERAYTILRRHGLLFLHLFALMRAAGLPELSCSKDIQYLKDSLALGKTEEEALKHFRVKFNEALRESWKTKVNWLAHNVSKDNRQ
Method in brief: (§1)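 Kinase selectivity panel of 250 kinases. Test compound at 1 µM; percent inhibition recorded for each kinase.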

Mus musculus [5] = assay: Inhibition of mTORC1 in human PC3 cells xenografted mouse assessed as reduction of phosphorylated p70S6K level at 12.5 to 100 mg/kg, po after 6 hrs; format: functional, organism-based; details: PC-3
[6] = target: Phosphatidylinositol 4,5-bisphosphate 3-kinase catalytic subunit gamma isoform (Homo sapiens) (UniProt P48736); assay: Inhibition of PI3Kgamma at 1 uM; method in brief: as §1
[7] = target: Phosphatidylinositol 4,5-bisphosphate 3-kinase catalytic subunit alpha isoform (Homo sapiens) (UniProt P42336); assay: Inhibition of PI3Kalpha at 1 uM; method in brief: as §1
[8] = Oral bioavailability in mouse at 5 mg/kg; format: ADME, organism-based; details: in vivo
[9] = AUC in mouse at 5 mg/kg, po; format: ADME, organism-based; set-up: dose 5 mg/kg, route oral; details: plasma
[10] = Half life in mouse at 1 mg/kg, iv; format: ADME, organism-based; set-up: dose 1 mg/kg, route intravenous; details: in vivo
[11] = Volume of distribution at steady state in mouse at 1 mg/kg, iv; format: ADME, organism-based; set-up: dose 1 mg/kg, route intravenous; details: in vivo, read-out: Vdss
[12] = Clearance in mouse at 1 mg/kg, iv; format: ADME, organism-based; set-up: dose 1 mg/kg, route intravenous; details: in vivo
[13] = Plasma protein binding in mouse; format: ADME, cell-free; details: read-out: PPB (converted)
[14] = Plasma protein binding in human; format: ADME, cell-free; details: read-out: PPB (converted)
[15] = Plasma protein binding in rat; format: ADME, cell-free; details: read-out: PPB (converted)
[16] = Clearance in mouse liver microsomes; format: ADME, Microsome
Method in brief: (§2)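 Hepatic clearance (Clhep) predicted from incubation with human, rat or mouse liver microsomes.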

[17] = Clearance in rat liver microsomes; format: ADME, Microsome; method in brief: as §2
[18] = Clearance in human liver microsomes; format: ADME, Microsome; method in brief: as §2
Cytochrome P450 2C19 = Cytochrome P450 2C19 (Homo sapiens, UniProt P33261); assay: Inhibition of CYP2C19-mediated mephenytoin metabolism; format: ADME; details: recombinant enzyme
Cytochrome P450 1A2 = target: T2, Cytochrome P450 1A2 (Homo sapiens, UniProt P05177); assay: Inhibition of CYP1A2-mediated phenacetin metabolism; format: ADME; details: recombinant enzyme
T2 sequence (P05177 whole entry): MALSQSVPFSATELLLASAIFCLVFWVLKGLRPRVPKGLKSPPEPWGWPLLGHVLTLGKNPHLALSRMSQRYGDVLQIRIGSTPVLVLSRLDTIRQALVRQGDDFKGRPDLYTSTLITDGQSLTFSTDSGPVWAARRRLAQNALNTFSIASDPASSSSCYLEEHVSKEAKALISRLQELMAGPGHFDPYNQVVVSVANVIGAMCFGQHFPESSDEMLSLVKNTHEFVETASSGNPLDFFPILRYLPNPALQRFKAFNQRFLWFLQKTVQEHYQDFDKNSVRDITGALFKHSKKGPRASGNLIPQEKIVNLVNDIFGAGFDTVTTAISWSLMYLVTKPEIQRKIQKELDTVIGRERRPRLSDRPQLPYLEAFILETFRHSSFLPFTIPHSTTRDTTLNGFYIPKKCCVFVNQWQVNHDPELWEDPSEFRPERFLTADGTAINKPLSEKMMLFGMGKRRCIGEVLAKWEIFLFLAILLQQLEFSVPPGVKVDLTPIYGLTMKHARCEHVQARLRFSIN

Cytochrome P450 2C9 = Cytochrome P450 2C9 (Homo sapiens, UniProt P11712); assay: Inhibition of CYP2C9-mediated warfarin metabolism; format: ADME; details: recombinant enzyme
Cytochrome P450 2D6 = Cytochrome P450 2D6 (Homo sapiens, UniProt P10635); assay: Inhibition of CYP2D6-mediated dextromethorphan metabolism; format: ADME; details: recombinant enzyme
Cytochrome P450 3A4 = Cytochrome P450 3A4 (Homo sapiens, UniProt P08684); assay: Inhibition of CYP3A4-mediated midazolam and testosterone metabolism; format: ADME; details: recombinant enzyme
PC-3 [19] = assay: Cytotoxicity against human pTEN deficient PC3 after 3 days; format: functional, cell-based; details: PC-3, 72 h
[20] = target: Serine/threonine-protein kinase mTOR (Homo sapiens, UniProt P42345); assay: Inhibition of human recombinant mTOR by FRET assay
[21] = Inhibition of mTORC2 in human pTEN deficient NCI-PC3 cells assessed as reduction of Akt phosphorylation at Ser473; format: cell-based

Phosphatidylinositol 4,5-bisphosphate 3-kinase catalytic subunit gamma isoform (Homo sapiens), sequence (P48736 whole entry, looked up, canonical isoform): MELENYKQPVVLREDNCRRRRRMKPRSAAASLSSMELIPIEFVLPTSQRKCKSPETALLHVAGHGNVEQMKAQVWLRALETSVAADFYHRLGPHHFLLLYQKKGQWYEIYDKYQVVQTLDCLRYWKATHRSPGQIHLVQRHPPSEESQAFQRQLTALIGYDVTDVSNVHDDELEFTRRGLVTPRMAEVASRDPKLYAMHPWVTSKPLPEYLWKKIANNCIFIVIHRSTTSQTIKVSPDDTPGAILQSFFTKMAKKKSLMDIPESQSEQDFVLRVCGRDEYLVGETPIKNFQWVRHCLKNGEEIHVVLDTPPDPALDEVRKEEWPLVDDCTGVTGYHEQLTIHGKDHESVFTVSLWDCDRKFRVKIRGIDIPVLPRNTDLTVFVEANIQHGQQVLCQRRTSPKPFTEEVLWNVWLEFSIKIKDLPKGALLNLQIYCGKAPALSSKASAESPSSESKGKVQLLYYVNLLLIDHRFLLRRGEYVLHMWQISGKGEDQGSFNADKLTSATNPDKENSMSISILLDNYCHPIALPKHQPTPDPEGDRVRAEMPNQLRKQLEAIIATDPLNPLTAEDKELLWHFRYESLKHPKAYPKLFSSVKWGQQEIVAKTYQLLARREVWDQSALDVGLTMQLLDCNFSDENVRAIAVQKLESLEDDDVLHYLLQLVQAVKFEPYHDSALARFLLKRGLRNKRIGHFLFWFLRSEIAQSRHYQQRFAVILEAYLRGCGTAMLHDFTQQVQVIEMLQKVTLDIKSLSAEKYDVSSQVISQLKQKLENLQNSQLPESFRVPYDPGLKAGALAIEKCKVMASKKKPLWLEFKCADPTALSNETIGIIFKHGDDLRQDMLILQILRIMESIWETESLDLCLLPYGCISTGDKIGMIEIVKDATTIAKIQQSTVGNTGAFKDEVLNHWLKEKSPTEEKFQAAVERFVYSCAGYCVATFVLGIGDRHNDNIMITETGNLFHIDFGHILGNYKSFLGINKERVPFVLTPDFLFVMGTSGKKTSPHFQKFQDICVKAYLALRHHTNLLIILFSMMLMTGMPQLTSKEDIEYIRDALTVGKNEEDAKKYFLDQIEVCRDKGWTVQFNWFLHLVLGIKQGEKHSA
Phosphatidylinositol 4,5-bisphosphate 3-kinase catalytic subunit alpha isoform (Homo sapiens), sequence (P42336 whole entry, canonical isoform): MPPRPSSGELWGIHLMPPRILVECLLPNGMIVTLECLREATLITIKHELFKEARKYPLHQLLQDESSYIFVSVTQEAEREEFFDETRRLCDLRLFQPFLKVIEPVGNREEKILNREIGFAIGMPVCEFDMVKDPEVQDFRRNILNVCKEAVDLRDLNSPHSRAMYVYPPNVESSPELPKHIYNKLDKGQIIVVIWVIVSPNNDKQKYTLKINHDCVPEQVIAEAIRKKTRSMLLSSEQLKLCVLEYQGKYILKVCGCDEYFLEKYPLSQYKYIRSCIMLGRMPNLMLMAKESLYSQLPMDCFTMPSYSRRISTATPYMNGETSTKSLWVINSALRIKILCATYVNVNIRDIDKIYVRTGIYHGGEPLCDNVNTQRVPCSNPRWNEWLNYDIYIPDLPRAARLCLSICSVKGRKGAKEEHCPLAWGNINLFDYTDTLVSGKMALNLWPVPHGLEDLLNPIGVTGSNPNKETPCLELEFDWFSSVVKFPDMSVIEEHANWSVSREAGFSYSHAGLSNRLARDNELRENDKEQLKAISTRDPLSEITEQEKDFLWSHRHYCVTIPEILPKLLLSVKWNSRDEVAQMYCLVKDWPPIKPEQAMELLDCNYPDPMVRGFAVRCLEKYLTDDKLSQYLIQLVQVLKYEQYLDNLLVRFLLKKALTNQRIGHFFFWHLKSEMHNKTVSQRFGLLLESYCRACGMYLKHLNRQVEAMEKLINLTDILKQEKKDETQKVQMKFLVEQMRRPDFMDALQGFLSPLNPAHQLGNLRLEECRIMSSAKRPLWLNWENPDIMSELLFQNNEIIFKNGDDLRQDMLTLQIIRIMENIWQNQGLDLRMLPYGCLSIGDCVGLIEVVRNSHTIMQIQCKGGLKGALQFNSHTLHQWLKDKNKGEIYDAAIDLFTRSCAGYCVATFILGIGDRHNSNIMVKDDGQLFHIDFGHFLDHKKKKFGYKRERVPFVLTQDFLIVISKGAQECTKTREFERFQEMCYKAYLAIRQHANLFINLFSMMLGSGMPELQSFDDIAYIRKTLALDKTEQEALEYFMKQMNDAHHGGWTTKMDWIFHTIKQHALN
Cytochrome P450 2D6, sequence (P10635 whole entry): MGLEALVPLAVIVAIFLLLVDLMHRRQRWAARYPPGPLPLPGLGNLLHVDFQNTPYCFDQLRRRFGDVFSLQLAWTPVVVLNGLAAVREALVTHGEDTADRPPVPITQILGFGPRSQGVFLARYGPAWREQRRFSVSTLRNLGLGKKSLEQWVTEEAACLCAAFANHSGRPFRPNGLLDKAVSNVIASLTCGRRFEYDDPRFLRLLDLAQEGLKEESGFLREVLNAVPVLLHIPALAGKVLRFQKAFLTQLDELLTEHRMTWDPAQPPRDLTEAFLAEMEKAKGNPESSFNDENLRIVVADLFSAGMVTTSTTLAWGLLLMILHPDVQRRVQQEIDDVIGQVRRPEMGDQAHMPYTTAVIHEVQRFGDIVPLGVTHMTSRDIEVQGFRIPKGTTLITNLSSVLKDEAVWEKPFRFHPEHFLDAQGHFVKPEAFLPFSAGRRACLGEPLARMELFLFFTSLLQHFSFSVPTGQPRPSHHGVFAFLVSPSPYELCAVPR
Cytochrome P450 2C9, sequence (P11712 whole entry): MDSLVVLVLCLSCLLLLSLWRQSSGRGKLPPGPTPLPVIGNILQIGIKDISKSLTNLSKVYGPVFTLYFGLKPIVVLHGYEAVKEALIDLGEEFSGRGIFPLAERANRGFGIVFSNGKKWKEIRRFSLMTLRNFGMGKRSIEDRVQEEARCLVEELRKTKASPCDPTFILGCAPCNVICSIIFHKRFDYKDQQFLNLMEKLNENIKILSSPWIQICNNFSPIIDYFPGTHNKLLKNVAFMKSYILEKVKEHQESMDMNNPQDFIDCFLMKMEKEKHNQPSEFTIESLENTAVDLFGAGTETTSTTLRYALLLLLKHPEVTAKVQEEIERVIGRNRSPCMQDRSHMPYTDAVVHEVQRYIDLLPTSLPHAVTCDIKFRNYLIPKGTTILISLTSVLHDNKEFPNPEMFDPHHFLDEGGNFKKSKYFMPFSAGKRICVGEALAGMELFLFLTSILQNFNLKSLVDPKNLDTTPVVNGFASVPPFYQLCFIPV
Cytochrome P450 3A4, sequence (P08684 whole entry): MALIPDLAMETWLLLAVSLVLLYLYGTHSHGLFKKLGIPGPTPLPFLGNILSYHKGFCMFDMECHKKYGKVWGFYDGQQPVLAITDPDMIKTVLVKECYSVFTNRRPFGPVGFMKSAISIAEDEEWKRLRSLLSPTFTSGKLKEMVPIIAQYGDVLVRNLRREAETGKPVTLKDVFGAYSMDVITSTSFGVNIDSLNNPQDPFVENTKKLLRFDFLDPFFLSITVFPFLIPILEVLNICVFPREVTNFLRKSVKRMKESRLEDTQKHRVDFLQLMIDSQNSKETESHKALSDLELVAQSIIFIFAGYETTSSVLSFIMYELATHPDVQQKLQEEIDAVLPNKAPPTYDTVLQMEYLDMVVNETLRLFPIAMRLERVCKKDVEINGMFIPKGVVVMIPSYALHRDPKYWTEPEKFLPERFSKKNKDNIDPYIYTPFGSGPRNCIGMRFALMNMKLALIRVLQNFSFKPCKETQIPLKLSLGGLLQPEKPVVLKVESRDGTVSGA
Cytochrome P450 2C19, sequence (P33261 whole entry): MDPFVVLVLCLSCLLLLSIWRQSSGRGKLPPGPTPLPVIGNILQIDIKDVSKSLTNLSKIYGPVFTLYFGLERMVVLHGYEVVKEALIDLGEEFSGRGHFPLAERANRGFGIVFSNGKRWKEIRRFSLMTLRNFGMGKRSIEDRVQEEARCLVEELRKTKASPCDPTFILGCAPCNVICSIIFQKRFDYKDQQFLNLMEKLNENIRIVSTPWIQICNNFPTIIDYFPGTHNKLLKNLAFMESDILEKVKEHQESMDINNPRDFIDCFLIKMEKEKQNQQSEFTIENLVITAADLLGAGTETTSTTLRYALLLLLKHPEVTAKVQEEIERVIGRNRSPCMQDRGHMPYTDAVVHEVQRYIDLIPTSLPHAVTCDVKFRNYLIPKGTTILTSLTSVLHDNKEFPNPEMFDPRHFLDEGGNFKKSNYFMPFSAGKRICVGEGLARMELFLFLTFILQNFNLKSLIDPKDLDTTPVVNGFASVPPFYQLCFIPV

SMILES: CCNC(=O)Nc1ccc(-c2nc3c(c(N4CCOCC4)n2)CCN(c2ncccn2)C3)cc1
- Activity (Mus musculus [1]): > 10%
- TGI (PC-3 [2]): Active
- inhibition (Mus musculus [3]): Active
- inhibition [4]: 50%
- inhibition (Mus musculus [5]): Active
- inhibition [6]: 50%
- inhibition [7]: 50%
- bioavailability [8]: 70%
- AUC [9]: 5.7 µM·h
- half-life [10]: 42 min
- Vd [11]: 1.1 L/kg
- clearance [12]: 22 mL/min/kg
- fraction unbound [13]: 0.01
- fraction unbound [14]: 0.02
- fraction unbound [15]: 0.01
- CLhep predicted [16]: 40 mL/min/kg
- CLhep predicted [17]: 31 mL/min/kg
- CLhep predicted [18]: 13 mL/min/kg
- inhibition (INH) (Cytochrome P450 2C19): Not Active
- inhibition (INH) (Cytochrome P450 1A2): Not Active
- inhibition (INH) (Cytochrome P450 2C9): Not Active
- inhibition (INH) (Cytochrome P450 2D6): Not Active
- inhibition (INH) (Cytochrome P450 3A4): Not Active
- IC50 (PC-3 [19]): 290 nM
- Ki [20]: 5.5 nM
- IC50 [21]: 25 nM
